# Measurements taken from ChEMBL document CHEMBL2331117 (J Med Chem, 2013).
# Key:
# [1] = biological target: Receptor-type tyrosine-protein kinase FLT3 (Homo sapiens, UniProt P36888); experiment: Inhibition of FLT3 (unknown origin)
# [2] = Metabolic stability in human liver microsomes after 30 mins; format: ADME, Microsome; details: read-out: Stability
# Mus musculus [3] = experiment: In vivo inhibition of mTORC2-mediated phosphorylation of AKT at serine 473 in human MCF7 cells xenografted into athymic nude mouse at 100 mg/kg, po after 1 hr by Western blotting analysis relative to control; format: functional; details: MCF7, 1 h
# Procedure, shortened: (§1)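 MCF-7 cells (DMEM, 10% FBS) were implanted subcutaneously at 5 × 10^6 cells in 50% cold HBSS/50% growth-factor-reduced matrigel into the hindflank of 5−8 week old female nude mice. At tumor size 40−150 mg, mice received a single oral dose of 100 mg/kg. Tumor lysates were pooled per group. Phospho-AKT (S473, T308), p70S6K (T389), S6 (S240/244) and 4E-BP1 (T37/46) were measured by Western blot normalized to α-tubulin.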
# [4] = Drug uptake in tumor of athymic mouse xenografted with human MCF7 cells at 100 mg/kg, po after 24 hrs; format: ADME, organism-based, Neoplasm; design: dose 100 mg/kg, route oral; details: in vivo, BLD = below limit of detection
# Cytochrome P450 3A4 = Cytochrome P450 3A4 (Homo sapiens, UniProt P08684); experiment: Inhibition of CYP3A4 (unknown origin); format: ADME
# Sequence of Cytochrome P450 3A4 (P08684 whole entry): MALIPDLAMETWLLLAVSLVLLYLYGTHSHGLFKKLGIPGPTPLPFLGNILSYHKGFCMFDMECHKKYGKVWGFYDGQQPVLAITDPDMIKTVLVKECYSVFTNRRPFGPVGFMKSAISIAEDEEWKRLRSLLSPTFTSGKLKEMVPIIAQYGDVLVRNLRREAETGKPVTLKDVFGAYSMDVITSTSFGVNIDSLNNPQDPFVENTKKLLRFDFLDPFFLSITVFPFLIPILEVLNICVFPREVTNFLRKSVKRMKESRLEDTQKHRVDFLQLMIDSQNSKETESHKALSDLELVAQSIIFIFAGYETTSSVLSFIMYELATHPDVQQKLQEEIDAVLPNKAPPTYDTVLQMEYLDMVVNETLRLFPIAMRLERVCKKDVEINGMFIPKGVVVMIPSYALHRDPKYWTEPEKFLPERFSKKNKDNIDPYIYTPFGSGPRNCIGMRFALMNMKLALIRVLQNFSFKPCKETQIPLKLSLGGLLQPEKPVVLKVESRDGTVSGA
# Mus musculus [5] = experiment: In vivo inhibition of mTORC1-mediated phosphorylation of pS6 at (serine 240/244) in human MCF7 cells xenografted into athymic nude mouse at 100 mg/kg, po after 4 hrs by Western blotting analysis relative to control; format: functional; details: MCF7, 4 h; procedure, shortened: as §1
# [6] = Cmax in cynomolgus monkey at 3 mg/kg, po; format: ADME, organism-based, Macaca fascicularis; design: dose 3 mg/kg, route oral; details: in vivo
# Procedure, shortened: (§2)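 Single-dose PK: female athymic nude mice (10 mg/kg), female CD rats and male beagle dogs (3 mg/kg), male cynomolgus monkeys (3 mg/kg), given iv and by oral gavage. Solution in EPW (5% ethanol/45% PEG400/water), with 1:2 HCl (m/m) for mouse, rat and dog and 1:1.5 HCl (m/m) for monkey. Plasma levels followed over 24 h.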
# [7] = biological target: Heat shock protein HSP 90-beta (Homo sapiens, UniProt P08238); experiment: Inhibition of HSP90 (unknown origin)
# Sequence of Heat shock protein HSP 90-beta (P08238 whole entry): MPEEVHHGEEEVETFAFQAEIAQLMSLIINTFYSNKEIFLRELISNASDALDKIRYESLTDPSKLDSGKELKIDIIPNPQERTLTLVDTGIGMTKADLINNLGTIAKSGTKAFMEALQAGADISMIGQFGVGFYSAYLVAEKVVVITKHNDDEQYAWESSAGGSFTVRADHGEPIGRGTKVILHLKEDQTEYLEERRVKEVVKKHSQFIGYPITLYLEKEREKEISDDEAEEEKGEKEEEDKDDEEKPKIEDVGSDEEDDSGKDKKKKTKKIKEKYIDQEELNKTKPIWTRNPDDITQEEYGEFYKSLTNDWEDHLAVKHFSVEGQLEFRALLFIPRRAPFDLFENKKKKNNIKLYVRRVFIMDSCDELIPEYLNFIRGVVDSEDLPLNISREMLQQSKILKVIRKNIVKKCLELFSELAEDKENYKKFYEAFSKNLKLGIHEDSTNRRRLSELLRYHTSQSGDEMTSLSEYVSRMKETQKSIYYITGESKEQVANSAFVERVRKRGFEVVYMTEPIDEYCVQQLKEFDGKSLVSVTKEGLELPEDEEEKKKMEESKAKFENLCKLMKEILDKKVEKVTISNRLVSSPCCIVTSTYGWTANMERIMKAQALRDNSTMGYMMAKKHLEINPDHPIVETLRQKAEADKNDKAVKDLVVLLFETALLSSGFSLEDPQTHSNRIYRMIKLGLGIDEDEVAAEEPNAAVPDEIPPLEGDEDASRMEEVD
# [8] = biological target: RAC-alpha serine/threonine-protein kinase (Homo sapiens, UniProt P31749); experiment: Inhibition of AKT1 (unknown origin)
# Sequence of RAC-alpha serine/threonine-protein kinase (P31749 whole entry): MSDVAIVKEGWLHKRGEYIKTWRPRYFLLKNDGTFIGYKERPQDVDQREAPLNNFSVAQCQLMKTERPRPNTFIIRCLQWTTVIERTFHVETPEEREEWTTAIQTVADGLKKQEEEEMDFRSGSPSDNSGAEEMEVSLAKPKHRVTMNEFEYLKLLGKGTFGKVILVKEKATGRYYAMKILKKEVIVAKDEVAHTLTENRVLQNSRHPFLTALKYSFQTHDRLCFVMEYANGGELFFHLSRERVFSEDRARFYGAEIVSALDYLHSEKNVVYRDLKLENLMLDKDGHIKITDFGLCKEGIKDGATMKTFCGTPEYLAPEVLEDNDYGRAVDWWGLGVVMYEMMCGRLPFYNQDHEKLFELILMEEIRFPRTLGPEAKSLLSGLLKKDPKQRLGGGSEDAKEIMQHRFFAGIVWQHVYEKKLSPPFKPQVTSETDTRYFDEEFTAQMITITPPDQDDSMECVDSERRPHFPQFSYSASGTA
# Mus musculus [9] = experiment: In vivo inhibition of mTORC1-mediated phosphorylation of 4EBP1 at ([…]) in human MCF7 cells xenografted into athymic nude mouse at 100 mg/kg, po after 24 hrs by Western blotting analysis relative to control; format: functional; details: MCF7, 24 h
# Mus musculus [10] = experiment: In vivo inhibition of mTORC2-mediated phosphorylation of AKT at […] in human PC3 cells xenografted into athymic nude mouse at 100 mg/kg, po after 24 hrs by Western blotting analysis relative to control; format: functional; details: PC-3, 24 h
# Procedure, shortened: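 Human PC-3 cells were implanted subcutaneously into the hindflank of male nude mice aged 5−8 weeks, at 3 × 10^6 cells (passages 10−14, >95% viability) in ice-cold HBSS. At a tumor size of 200−500 mg, mice got one oral 100 mg/kg dose. Tumors were taken at 1, 4, 8, 16, 24 and 32 h. Lysates (n = 5 per group) were pooled, and phospho-AKT (T308) was read by Western blot, normalized to α-tubulin.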
# [11] = Plasma protein binding in monkey at 5 uM; format: ADME, cell-free, Macaca mulatta; details: rhesus monkey, read-out: PPB (converted)
# [12] = Cmax in Beagle dog at 3 mg/kg, iv; format: ADME, organism-based, Canis lupus familiaris; design: dose 3 mg/kg, route intravenous; details: in vivo; procedure, shortened: as §2
# Mus musculus [13] = experiment: In vivo inhibition of mTORC1-mediated phosphorylation of pS6 at (serine 240/244) in human PC3 cells xenografted into athymic nude mouse at 100 mg/kg, po after 8 hrs by Western blotting analysis relative to control; format: functional; details: PC-3, 8 h
# Procedure, shortened: (§3)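 PC-3 cells grown in DMEM with 20% FBS were implanted subcutaneously at 3 × 10^6 cells in ice-cold HBSS into the hindflank of 5−8 week old male nude mice. At tumor size 200−500 mg, mice received a single oral dose of 100 mg/kg. Plasma and tumors were collected at 1, 4, 8, 16, 24 and 32 h. Tumor lysates from each group (n = 5) were pooled. Phospho-proteins were quantified by Western blot and normalized to α-tubulin.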
# Cytochrome P450 2C9 = Cytochrome P450 2C9 (Homo sapiens, UniProt P11712); experiment: Inhibition of CYP2C9 (unknown origin); format: ADME
# [14] = biological target: Phosphatidylinositol 4,5-bisphosphate 3-kinase catalytic subunit beta isoform (Homo sapiens, UniProt P42338); experiment: Inhibition of PI3Kbeta (unknown origin)
# Sequence of Phosphatidylinositol 4,5-bisphosphate 3-kinase catalytic subunit beta isoform (P42338 whole entry, canonical isoform): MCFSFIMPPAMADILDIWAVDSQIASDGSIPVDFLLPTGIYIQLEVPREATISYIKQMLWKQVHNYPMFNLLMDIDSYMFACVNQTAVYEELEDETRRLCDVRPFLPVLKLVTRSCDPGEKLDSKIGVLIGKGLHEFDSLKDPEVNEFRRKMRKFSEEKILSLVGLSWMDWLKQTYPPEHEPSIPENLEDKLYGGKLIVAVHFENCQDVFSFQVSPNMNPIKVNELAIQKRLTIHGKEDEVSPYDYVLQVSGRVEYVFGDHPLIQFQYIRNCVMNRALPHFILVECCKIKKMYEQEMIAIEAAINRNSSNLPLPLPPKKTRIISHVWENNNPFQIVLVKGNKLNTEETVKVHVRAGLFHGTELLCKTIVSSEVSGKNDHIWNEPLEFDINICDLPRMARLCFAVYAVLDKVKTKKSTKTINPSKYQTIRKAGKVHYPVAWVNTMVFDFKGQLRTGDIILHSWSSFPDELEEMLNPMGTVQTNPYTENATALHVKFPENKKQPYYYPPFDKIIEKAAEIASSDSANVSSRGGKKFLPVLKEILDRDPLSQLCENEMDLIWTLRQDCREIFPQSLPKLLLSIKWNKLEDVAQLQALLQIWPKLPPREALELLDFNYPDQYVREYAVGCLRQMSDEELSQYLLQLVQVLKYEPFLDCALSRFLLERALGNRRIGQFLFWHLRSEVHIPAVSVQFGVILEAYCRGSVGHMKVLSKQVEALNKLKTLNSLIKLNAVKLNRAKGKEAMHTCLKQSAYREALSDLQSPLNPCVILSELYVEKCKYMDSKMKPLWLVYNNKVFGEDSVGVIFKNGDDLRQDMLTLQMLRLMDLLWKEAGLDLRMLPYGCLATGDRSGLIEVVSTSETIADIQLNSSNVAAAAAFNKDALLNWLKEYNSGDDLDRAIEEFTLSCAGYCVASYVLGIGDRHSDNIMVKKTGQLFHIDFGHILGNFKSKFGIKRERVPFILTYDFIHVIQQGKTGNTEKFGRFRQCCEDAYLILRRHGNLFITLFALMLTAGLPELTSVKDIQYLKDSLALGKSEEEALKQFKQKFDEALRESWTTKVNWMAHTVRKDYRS
# [15] = biological target: Phosphatidylinositol 4,5-bisphosphate 3-kinase catalytic subunit alpha isoform (Homo sapiens, UniProt P42336); experiment: Inhibition of PI3Kalpha (unknown origin) using PIP2 as substrate after 2 hrs by luminescence assay
# Sequence of Phosphatidylinositol 4,5-bisphosphate 3-kinase catalytic subunit alpha isoform (P42336 whole entry, canonical isoform): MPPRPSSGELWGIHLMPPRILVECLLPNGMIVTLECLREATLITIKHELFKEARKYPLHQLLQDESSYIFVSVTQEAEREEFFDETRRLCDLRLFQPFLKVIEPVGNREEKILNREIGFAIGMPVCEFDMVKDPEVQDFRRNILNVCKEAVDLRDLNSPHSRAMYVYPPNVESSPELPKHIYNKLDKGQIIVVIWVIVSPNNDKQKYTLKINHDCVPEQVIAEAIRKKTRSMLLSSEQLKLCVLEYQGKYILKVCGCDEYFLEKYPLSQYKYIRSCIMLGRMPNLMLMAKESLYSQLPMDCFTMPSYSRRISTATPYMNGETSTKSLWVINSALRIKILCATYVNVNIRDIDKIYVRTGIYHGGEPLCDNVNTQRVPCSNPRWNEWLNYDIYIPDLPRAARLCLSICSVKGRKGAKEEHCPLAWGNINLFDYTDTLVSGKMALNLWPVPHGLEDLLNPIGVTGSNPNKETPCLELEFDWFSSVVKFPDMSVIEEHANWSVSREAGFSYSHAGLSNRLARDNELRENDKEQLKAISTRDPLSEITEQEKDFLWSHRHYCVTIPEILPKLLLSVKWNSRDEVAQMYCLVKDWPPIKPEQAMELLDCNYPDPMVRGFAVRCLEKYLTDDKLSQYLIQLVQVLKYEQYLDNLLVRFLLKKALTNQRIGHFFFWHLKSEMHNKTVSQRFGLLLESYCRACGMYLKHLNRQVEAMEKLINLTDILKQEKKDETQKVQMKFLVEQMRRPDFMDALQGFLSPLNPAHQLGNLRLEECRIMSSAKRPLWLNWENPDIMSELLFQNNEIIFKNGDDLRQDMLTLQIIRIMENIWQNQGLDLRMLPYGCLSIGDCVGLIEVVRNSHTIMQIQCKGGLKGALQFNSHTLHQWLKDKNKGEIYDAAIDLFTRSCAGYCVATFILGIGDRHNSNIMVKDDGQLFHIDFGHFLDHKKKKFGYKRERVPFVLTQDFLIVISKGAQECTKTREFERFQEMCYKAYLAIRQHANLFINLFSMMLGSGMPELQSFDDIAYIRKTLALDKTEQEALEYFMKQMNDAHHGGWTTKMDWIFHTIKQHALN
# [16] = Drug uptake in tumor of athymic mouse xenografted with human PC3 cells at 100 mg/kg, po after 16hrs; format: ADME, organism-based, Neoplasm, PC-3; design: dose 100 mg/kg, route oral; details: read-out: Drug uptake
# Procedure, shortened: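 PC-3 cells (3 × 10⁶, passages 10–14, in ice-cold HBSS) were implanted sc in 5–8 week old male nude mice. Tumors of 200–500 mg received a single oral 100 mg/kg dose. Plasma and tumor were collected at 1, 4, 8, 16, 24 and 32 h and homogenized in buffer. Lysates were pooled per group (n = 5), and phospho-proteins were measured by Western blot normalized to α-tubulin.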
# Mus musculus [17] = experiment: In vivo inhibition of mTORC1-mediated phosphorylation of 4EBP1 at ([…]) in human MCF7 cells xenografted into athymic nude mouse at 100 mg/kg, po after 8 hrs by Western blotting analysis relative to control; format: functional; details: MCF7, 8 h; procedure, shortened: as §1
# Mus musculus [18] = experiment: In vivo inhibition of mTORC1-mediated phosphorylation of pS6 at (serine 240/244) in human PC3 cells xenografted into athymic nude mouse at 100 mg/kg, po after 24 hrs by Western blotting analysis relative to control; format: functional; details: PC-3, 24 h; procedure, shortened: as §3
# Mus musculus [19] = experiment: In vivo inhibition of mTORC1-mediated phosphorylation of p70S6K at […] in human MCF7 cells xenografted into athymic nude mouse at 100 mg/kg, po after 1 hr by Western blotting analysis relative to control; format: functional; details: MCF7, 1 h; procedure, shortened: as §1
# MCF7 = experiment: Antitumor activity against human MCF7 cells xenografted in athymic nude mouse at 50 mg/kg, po qd for 14 days relative to control; format: functional
# Procedure, shortened: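 Female athymic nude (NCr) mice, 5–8 weeks old, bearing subcutaneous MCF-7 tumors staged at 100–200 mg. Compound given orally qd for 14 days at 50 or 100 mg/kg as a solution/fine suspension in water with a 1:1 molar ratio of 1 N HCl. Caliper tumor mass = length × width²/2, measured twice weekly; body mass recorded daily.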
# [20] = Clearance in cynomolgus monkey at 3 mg/kg, iv; format: ADME, organism-based, Macaca fascicularis; design: dose 3 mg/kg, route intravenous; details: in vivo; procedure, shortened: as §2
# [21] = Plasma concentration in athymic mouse plasma xenografted with human MCF7 cells at 100 mg/kg, po after 8 hrs; format: ADME, organism-based; design: dose 100 mg/kg, route oral
# [22] = AUC (0 to infinity) in athymic nude mouse at 10 mg/kg, iv; format: ADME, organism-based; design: time infinity, dose 10 mg/kg, route intravenous; details: plasma; procedure, shortened: as §2
# Mus musculus [23] = experiment: In vivo inhibition of mTORC1-mediated phosphorylation of 4EBP1 at ([…]) in human PC3 cells xenografted into athymic nude mouse at 100 mg/kg, po after 1 hr by Western blotting analysis relative to control; format: functional; details: PC-3, 1 h; procedure, shortened: as §3
# Sequence of Receptor-type tyrosine-protein kinase FLT3 (P36888 whole entry): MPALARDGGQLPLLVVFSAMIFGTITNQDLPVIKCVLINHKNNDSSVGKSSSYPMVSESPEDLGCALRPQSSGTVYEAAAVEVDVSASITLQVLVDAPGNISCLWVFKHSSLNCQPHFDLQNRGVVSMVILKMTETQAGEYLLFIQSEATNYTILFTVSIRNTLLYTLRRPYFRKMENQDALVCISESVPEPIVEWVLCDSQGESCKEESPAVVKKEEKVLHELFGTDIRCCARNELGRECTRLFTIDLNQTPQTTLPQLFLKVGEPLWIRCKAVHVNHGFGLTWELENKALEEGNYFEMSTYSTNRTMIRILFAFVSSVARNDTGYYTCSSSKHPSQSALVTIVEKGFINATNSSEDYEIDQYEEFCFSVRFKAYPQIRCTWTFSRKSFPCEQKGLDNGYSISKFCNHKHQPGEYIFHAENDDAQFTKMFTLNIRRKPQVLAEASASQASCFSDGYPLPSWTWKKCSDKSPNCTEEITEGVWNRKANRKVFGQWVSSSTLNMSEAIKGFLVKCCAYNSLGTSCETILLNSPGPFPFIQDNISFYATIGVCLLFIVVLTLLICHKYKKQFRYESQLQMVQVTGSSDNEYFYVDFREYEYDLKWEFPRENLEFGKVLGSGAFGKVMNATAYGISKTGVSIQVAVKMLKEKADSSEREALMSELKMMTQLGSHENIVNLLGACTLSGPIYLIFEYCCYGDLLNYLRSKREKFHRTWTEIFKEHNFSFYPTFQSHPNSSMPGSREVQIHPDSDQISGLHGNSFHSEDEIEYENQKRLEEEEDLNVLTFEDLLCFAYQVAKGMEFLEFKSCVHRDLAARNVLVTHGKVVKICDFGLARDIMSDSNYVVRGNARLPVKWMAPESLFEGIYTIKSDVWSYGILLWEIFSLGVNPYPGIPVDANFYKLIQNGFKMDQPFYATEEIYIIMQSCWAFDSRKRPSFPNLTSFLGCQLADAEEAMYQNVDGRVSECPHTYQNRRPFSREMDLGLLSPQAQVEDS
smiles,measurement,setting,value
Cc1c(C(=O)N2CCOc3ccc(-c4ccc(N)nc4)cc3C2)ccc(S(C)(=O)=O)c1F,IC50,[1],> 3.5 µM
same,remaining at 0.5 h,[2],93%
same,inhibition in vivo at 100 mg/kg,Mus musculus [3],93%
same,Drug uptake,[4],BLD
same,INH,Cytochrome P450 3A4,24.6 µM
same,inhibition in vivo at 100 mg/kg,Mus musculus [5],94%
same,Cmax,[6],250 nM
same,IC50,[7],> 3.5 µM
same,IC50,[8],> 3.5 µM
same,inhibition in vivo at 100 mg/kg,Mus musculus [9],-17%
same,inhibition in vivo at 100 mg/kg,Mus musculus [10],11%
same,fraction unbound at 5 µM,[11],0.1
same,Cmax,[12],2280 nM
same,inhibition in vivo at 100 mg/kg,Mus musculus [13],91%
same,INH,Cytochrome P450 2C9,10.6 µM
same,IC50,[14],> 5 µM
same,IC50,[15],> 3 µM
same,concentration at 16 h,[16],7.34 µM
same,inhibition in vivo at 100 mg/kg,Mus musculus [17],88%
same,inhibition in vivo at 100 mg/kg,Mus musculus [18],8%
same,inhibition in vivo at 100 mg/kg,Mus musculus [19],85%
same,Activity,MCF7,22%
same,clearance,[20],84.2 mL/min/kg
same,concentration at 8 h,[21],16.5 µM
same,AUC(0-inf),[22],8 µM·h
same,inhibition in vivo at 100 mg/kg,Mus musculus [23],94%
